In ChEMBL document CHEMBL1135402, “New serotonin 5-HT(2A), 5-HT(2B), and 5-HT(2C) receptor antagonists: synthesis, pharmacology, 3D-QSAR, and molecular modeling of (aminoalkyl)benzo and heterocycloalkanones” (J Med Chem, 2002):
pKi: −log10 of the molar value.

Target: T1, 5-hydroxytryptamine receptor 2A (Rattus norvegicus, UniProt P14842)
Test: Negative log concentration of antagonist on 5-hydroxytryptamine 2A receptor in rat thoracic aorta
Format: functional, tissue-based
Details: read-out: pA2 (converted)

T1 sequence (P14842 whole entry): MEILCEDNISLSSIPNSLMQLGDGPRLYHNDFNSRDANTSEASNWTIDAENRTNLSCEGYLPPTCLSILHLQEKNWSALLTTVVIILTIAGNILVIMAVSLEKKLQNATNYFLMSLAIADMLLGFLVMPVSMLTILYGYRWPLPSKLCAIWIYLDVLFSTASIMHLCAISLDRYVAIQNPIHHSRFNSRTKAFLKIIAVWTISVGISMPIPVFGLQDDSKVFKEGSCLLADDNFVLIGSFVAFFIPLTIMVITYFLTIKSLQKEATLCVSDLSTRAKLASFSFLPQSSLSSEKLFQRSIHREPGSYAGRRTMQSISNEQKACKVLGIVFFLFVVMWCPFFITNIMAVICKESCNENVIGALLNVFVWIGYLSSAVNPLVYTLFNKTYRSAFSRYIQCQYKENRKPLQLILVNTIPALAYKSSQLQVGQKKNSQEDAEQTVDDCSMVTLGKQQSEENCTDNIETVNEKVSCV

Row | Structure (SMILES) | Kb [nM]
1 | O=C1CC(CN2CCC(c3noc4cc(F)ccc34)CC2)Cc2occc21 (centres undefined) | 11.2
2 | O=C1c2ccsc2CCC1CCN1CCC(c2noc3cc(F)ccc23)CC1 (centres undefined) | 0.135
3 | O=C1c2ccoc2CCC1CCN1CCN(c2ccccn2)CC1 (centres undefined) | 676

Further lines, results first:

Row | Kb [nM] | Structure (SMILES)
4 | 0.955 | O=C(c1ccc(F)cc1)C1CCN(CCC2CCc3sccc3C2=O)CC1 (centres undefined)
5 | 63.1 | O=C(CCCN1CCN(CC2CC(=O)c3ccccc32)CC1)c1ccc(F)cc1 (centres undefined)
6 | 13.8 | O=C1CC(CN2CCC(C(=O)c3ccc(F)cc3)CC2)Cc2ccccc21 (centres undefined)
7 | 7.41 | O=C1CC(CN2CCC(C(=O)c3ccc(F)cc3)CC2)c2ccccc21 (centres undefined)

Target: T2, 5-hydroxytryptamine receptor 2B (Rattus norvegicus, UniProt P30994)
Test: Antagonistic activity on 5-hydroxytryptamine 2B receptor of Rat stomach fundus;ND is not determined
Format: functional, tissue-based
Details: read-out: pA2 (converted)
In short: (§1)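 Rat stomach fundus strips equilibrated 1 h under 1 g load; isometric contractions to cumulative 5-HT (0.01 nM–10 μM) in organ bath. Control curves, then antagonist preincubated before test curve; pA2 from EC50 shift at one antagonist concentration, […].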

T2 sequence (P30994 whole entry): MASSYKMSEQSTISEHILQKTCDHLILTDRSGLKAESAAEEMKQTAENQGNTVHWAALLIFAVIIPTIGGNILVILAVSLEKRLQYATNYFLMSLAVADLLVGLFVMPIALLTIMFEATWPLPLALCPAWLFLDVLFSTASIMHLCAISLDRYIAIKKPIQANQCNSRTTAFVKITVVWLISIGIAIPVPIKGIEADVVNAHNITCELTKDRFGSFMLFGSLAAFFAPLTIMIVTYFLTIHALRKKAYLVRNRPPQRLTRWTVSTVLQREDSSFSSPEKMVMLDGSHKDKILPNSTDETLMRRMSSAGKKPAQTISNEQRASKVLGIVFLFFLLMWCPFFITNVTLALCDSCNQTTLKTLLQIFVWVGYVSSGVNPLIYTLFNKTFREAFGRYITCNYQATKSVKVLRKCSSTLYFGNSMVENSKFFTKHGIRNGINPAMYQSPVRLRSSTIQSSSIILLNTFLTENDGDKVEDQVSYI

Row | Kb [nM] | Structure (SMILES)
8 | 331 | O=C(c1ccc(F)cc1)C1CCN(CCC2CCc3ccsc3C2=O)CC1 (centres undefined)

Target: T2, 5-hydroxytryptamine receptor 2B
Test: Negative log concentration of antagonistic compound was determined on 5-hydroxytryptamine 2B receptor of Rat stomach fundus
Format: functional, tissue-based
Details: read-out: pA2 (converted)
In short: as §1

Row | Structure (SMILES) | Kb [nM]
9 | O=C1CC(CN2CCN(c3ncccn3)CC2)Cc2occc21 (centres undefined) | 977

Target: T1, 5-hydroxytryptamine receptor 2A
Test: Inhibitory constant on 5-hydroxytryptamine 2A receptor of Rat frontal cortex
Format: tissue-based
Details: not given

Row | Structure (SMILES) | pKi
10 | COc1ccccc1N1CCN(CC2CC(=O)c3ccoc3C2)CC1 (centres undefined) | < 5.00
11 | O=C1CC(CN2CCC(c3noc4cc(F)ccc34)CC2)Cc2sccc21 (single isomer, unassigned; (+)) | 7.94
12 | O=C1CC(CN2CCC(c3noc4cc(F)ccc34)CC2)Cc2ccccc21 (centres undefined) | 8.57
13 | O=C1CC(CN2CCN(c3ncccn3)CC2)Cc2occc21 (centres undefined) | < 5.00
14 | CCc1c(C)[nH]c2c1C(=O)CC(CN1CCC(c3noc4cc(F)ccc34)CC1)C2 (centres undefined) | 8.37
15 | CCc1c(C)[nH]c2c1C(=O)CC(CN1CCC(C(=O)c3ccc(F)cc3)CC1)C2 (centres undefined) | 8.06
16 | O=C1CC(CN2CCC(c3noc4cc(F)ccc34)CC2)Cc2sccc21 (stereo in doubt; (-)18h) | 7.93
17 | O=C1c2ccoc2CCC1CCN1CCN(c2ccccn2)CC1 (centres undefined) | 6.45
18 | O=C1CC(CN2CCN(c3ccccn3)CC2)c2ccccc21 (centres undefined) | < 5.00

Results, then the compound that gave them:

Row | pKi | Structure (SMILES)
19 | 6.04 | CCc1c(C)[nH]c2c1C(=O)CC(CN1CCN(CCCC(=O)c3ccc(F)cc3)CC1)C2 (centres undefined)
20 | 7.27 | O=C(CCCN1CCN(CCC2Cc3cc(F)ccc3C2=O)CC1)c1ccc(F)cc1 (centres undefined)

Target: T3, 5-hydroxytryptamine receptor 2C (Homo sapiens, UniProt P28335)
T3 sequence (P28335 whole entry): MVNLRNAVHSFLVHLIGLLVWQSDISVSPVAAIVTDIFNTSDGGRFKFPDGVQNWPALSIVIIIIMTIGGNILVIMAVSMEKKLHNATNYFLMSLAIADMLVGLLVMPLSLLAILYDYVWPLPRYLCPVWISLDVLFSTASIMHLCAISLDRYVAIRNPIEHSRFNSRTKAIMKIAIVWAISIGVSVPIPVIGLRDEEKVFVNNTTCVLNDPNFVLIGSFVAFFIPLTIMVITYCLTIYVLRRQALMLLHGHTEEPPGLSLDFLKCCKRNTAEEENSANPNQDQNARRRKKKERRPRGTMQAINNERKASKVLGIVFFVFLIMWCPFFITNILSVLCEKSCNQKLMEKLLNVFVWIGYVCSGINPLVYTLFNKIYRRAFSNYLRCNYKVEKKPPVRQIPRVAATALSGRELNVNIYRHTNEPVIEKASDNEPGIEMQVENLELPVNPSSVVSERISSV
Test: Inhibitory constant on human 5-hydroxytryptamine 2C receptor transfected in to HeLa cells
Format: cell-based
Details: not given
In short: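 HeLa cells stably expressing cloned human 5-HT2C, grown 24 h in dialyzed FCS; membranes as for human 5-HT2A. [3H]mesulergine (2 nM final) competition, nonspecific with 1 μM mianserine, 1 h at room temperature; GF/B filtration, scintillation counting. Ki via Cheng–Prusoff.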

Row | pKi | Structure (SMILES)
21 | 5.40 | O=C1CC(CN2CCC(c3noc4cc(F)ccc34)CC2)Cc2occc21 (centres undefined)

Target: Serotonin receptor 2a and 2c (5HT2A and 5HT2C) (Rattus norvegicus) (UniProt P08909+P14842)
Test: Selectivity ratio towards Ki of 5-hydroxytryptamine 2A receptor to 5-hydroxytryptamine 2C receptor
Format: protein assay
Details: not given

Chain of Serotonin receptor 2a and 2c (5HT2A and 5HT2C) (Rattus norvegicus) (P08909 whole entry, looked up): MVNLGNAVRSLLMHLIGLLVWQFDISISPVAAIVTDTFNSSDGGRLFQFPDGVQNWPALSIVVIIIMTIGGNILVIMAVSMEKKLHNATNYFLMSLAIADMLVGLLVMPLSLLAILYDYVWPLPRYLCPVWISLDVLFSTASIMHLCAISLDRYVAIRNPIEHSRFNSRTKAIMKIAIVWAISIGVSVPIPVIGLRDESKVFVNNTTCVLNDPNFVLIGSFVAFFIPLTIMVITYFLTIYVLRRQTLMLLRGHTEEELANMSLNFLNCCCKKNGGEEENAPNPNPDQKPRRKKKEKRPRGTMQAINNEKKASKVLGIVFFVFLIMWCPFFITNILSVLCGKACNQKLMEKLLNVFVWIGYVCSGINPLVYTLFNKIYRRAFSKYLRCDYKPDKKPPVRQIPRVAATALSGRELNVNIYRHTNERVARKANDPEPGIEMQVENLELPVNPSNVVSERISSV
Chain of Serotonin receptor 2a and 2c (5HT2A and 5HT2C) (Rattus norvegicus) (P14842 whole entry, looked up): as the sequence (P14842 whole entry) above

Row | Structure (SMILES) | Ratio
22 | O=C1CC(CN2CCC(c3noc4cc(F)ccc34)CC2)Cc2sccc21 (racemic) | 44
23 | COc1ccccc1N1CCN(CC2CC(=O)c3ccoc3C2)CC1 (centres undefined) | 1
24 | O=C1CC(CN2CCN(c3ncccn3)CC2)Cc2occc21 (centres undefined) | 1
25 | CCc1c(C)[nH]c2c1C(=O)CC(CN1CCC(c3noc4cc(F)ccc34)CC1)C2 (centres undefined) | 89
26 | CCc1c(C)[nH]c2c1C(=O)CC(CN1CCC(C(=O)c3ccc(F)cc3)CC1)C2 (centres undefined) | 4.1
27 | O=C(c1ccc(F)cc1)C1CCN(CCC2CCc3ccsc3C2=O)CC1 (centres undefined) | 31
28 | CCc1c(C)[nH]c2c1C(=O)CC(CN1CCN(c3ccccc3OC)CC1)C2 (centres undefined) | 13
29 | O=C1c2sccc2CCC1CCN1CCC(c2noc3cc(F)ccc23)CC1 (centres undefined) | 10
30 | O=C1CC(CN2CCN(c3ccccc3)CC2)Cc2occc21 (centres undefined) | 1440
31 | O=C1CC(CN2CCC(c3noc4cc(F)ccc34)CC2)Cc2occc21 (centres undefined) | 2950
32 | COc1ccccc1N1CCN(CC2CC(=O)c3c([nH]c4ccccc34)C2)CC1 (centres undefined) | 1.9
33 | O=C1c2ccoc2CCC1CCN1CCN(c2ccccn2)CC1 (centres undefined) | 89
34 | O=C1CC(CN2CCN(c3ccccn3)CC2)c2ccccc21 (centres undefined) | 0.027

Continued, values first:

Row | Ratio | Structure (SMILES)
35 | 0.26 | CCc1c(C)[nH]c2c1C(=O)CC(CN1CCN(CCCC(=O)c3ccc(F)cc3)CC1)C2 (centres undefined)
36 | 65 | O=C1CC(CN2CCC(C(=O)c3ccc(F)cc3)CC2)Cc2[nH]c3ccccc3c21 (centres undefined)
37 | 25 | O=C(CCCCN1CCN(CC2CC(=O)c3ccoc3C2)CC1)c1ccc(F)cc1 (centres undefined)
38 | 36 | O=C(CCCN1CCN(CCC2Cc3cc(F)ccc3C2=O)CC1)c1ccc(F)cc1 (centres undefined)
39 | 33 | O=C(CCCN1CCN(CC2CC(=O)c3ccoc3C2)CC1)c1ccc(F)cc1 (centres undefined)
